Each block holds one compound with its values, some of them ahead of it.
Assays:
Cavia porcellus = organism: Cavia porcellus; test: Negative logarithm of the concentration required to depress contraction in the Langendorff perfused guinea pig heart by 25%; assay type: functional
[1] = Selectivity index, inhibition of [Ca2+] induced contraction of K+ depolarized rat aorta (IC50) to inhibition of contraction of guinea pig heart (IC25); assay type: functional, Cavia porcellus
Rattus norvegicus = organism: Rattus norvegicus; test: Concentration required to block [Ca2+] induced contraction of K+ depolarized rat aorta by 50%; assay type: functional
Canis familiaris [2] = test: Percent decrease in coronary vasodilator activity in anesthetized dogs following intravenous administration was determined; assay type: functional, Canis lupus familiaris
Summary of the method: (§1)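 Anesthetized beagle dogs were catheterized to record blood pressure and left ventricular pressure and to give compound intravenously, as one single dose for duration of action. Coronary blood flow was measured by hydrogen clearance with platinum electrodes in the coronary sinus and femoral artery, and cardiac output by thermodilution. Coronary vascular resistance was derived from these measurements.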

Canis familiaris [3] = organism: Canis familiaris; test: Duration of time taken for percent decrease in coronary vasodilator activity; assay type: functional, Canis lupus familiaris; summary of the method: as §1
Canis familiaris [4] = test: The compound was tested for % decrease in coronary vasodilator activity in anesthetized dogs following intravenous administration; assay type: functional, Canis lupus familiaris; summary of the method: as §1
Canis familiaris [5] = organism: Canis familiaris; test: Duration of time taken for the compound for % decrease in coronary vasodilator activity; assay type: functional, Canis lupus familiaris; summary of the method: as §1
[6] = Plasma clearance in dogs after intravenous administration; assay type: ADME, organism-based, Canis lupus familiaris; conditions: dog
[7] = Volume of distribution in dog after intravenous administration; assay type: ADME, organism-based, Canis lupus familiaris; conditions: in vivo, read-out: Volume of distribution
[8] = Plasma half-life in dog after intravenous administration; assay type: ADME, organism-based, Canis lupus familiaris

Structure (SMILES): CCO/C(O)=C1\C(COCC/N=C(\NC#N)NCCN(C)C)=NC(C)=C(C(=O)OC)C1c1ccccc1Cl (stereo not given)
pIC25 (Cavia porcellus): 6.8 | Selectivity index [1]: 3 | IC50 (Rattus norvegicus): 50.1 nM

Structure (SMILES): CCO/C(O)=C1\C(COCCN(C)/C(=N/C)NC#N)=NC(C)=C(C(=O)OC)C1c1ccccc1Cl (stereo not given)
pIC25 (Cavia porcellus): 6.6 | Selectivity index [1]: 10 | IC50 (Rattus norvegicus): 25.1 nM

Structure (SMILES): CCO/C(O)=C1\C(COCCNC(C)=O)=NC(C)=C(C(=O)OC)C1c1ccccc1Cl (stereo not given)
pIC25 (Cavia porcellus): 7.6 | Selectivity index [1]: 1.6 | IC50 (Rattus norvegicus): 15.8 nM

Structure (SMILES): CCO/C(O)=C1\C(COCCNC(=O)NCCN)=NC(C)=C(C(=O)OC)C1c1ccccc1Cl.O=C(O)/C=C\C(=O)O (stereo not given)
pIC25 (Cavia porcellus): 7.1 | Selectivity index [1]: 1.6 | IC50 (Rattus norvegicus): 50.1 nM

Structure (SMILES): CCO/C(O)=C1\C(COCCNC(=O)c2cccnc2)=NC(C)=C(C(=O)OC)C1c1ccccc1Cl (stereo not given)
pIC25 (Cavia porcellus): 7.6 | Selectivity index [1]: 1.6 | IC50 (Rattus norvegicus): 15.8 nM

Structure (SMILES): CCO/C(O)=C1\C(COCCN(C)S(N)(=O)=O)=NC(C)=C(C(=O)OC)C1c1ccccc1Cl (stereo not given)
pIC25 (Cavia porcellus): 6.7 | Selectivity index [1]: 8 | IC50 (Rattus norvegicus): 25.1 nM

Structure (SMILES): CCO/C(O)=C1\C(COCCN(C)C(=O)NC)=NC(C)=C(C(=O)OC)C1c1ccccc1Cl (stereo not given)
pIC25 (Cavia porcellus): 7 | Selectivity index [1]: 5 | Decrease (Canis familiaris [2]): 68% | IC50 (Rattus norvegicus): 20 nM | Duration of action (Canis familiaris [3]): 15 min

Structure (SMILES): CCO/C(O)=C1\C(COCCN(CC(N)=O)CC(N)=O)=NC(C)=C(C(=O)OC)C1c1ccccc1Cl (stereo not given)
pIC25 (Cavia porcellus): 6 | Selectivity index [1]: 16 | IC50 (Rattus norvegicus): 63.1 nM

Structure (SMILES): CCO/C(O)=C1\C(COCCNC(=O)Nc2ccnc(O)n2)=NC(C)=C(C(=O)OC)C1c1ccccc1Cl (stereo not given)
pIC25 (Cavia porcellus): 7.7 | Selectivity index [1]: 0.1 | IC50 (Rattus norvegicus): 158 nM

Structure (SMILES): CCO/C(O)=C1\C(COCCNCC(=O)NC)=NC(C)=C(C(=O)OC)C1c1ccccc1Cl (stereo not given)
pIC25 (Cavia porcellus): 6.9 | Selectivity index [1]: 5 | IC50 (Rattus norvegicus): 25.1 nM

Structure (SMILES): CCO/C(O)=C1\C(COCCNC(=O)NCCN2CCNC2=O)=NC(C)=C(C(=O)OC)C1c1ccccc1Cl (stereo not given)
pIC25 (Cavia porcellus): 6.2 | Selectivity index [1]: 40 | IC50 (Rattus norvegicus): 15.8 nM

Structure (SMILES): CCO/C(O)=C1\C(COCCNCC(=O)NCCN)=NC(C)=C(C(=O)OC)C1c1ccccc1Cl (stereo not given)
pIC25 (Cavia porcellus): 7 | Selectivity index [1]: 1 | IC50 (Rattus norvegicus): 100 nM

Structure (SMILES): COC(=O)C1=C(C)NC(C)=C(C(=O)OC)C1c1ccccc1[N+](=O)[O-] [NIFEDIPINE]
pIC25 (Cavia porcellus): 7.5 | Decrease (Canis familiaris [4]): 77% | Duration of action (Canis familiaris [5]): 36 min

Structure (SMILES): CCO/C(O)=C1\C(COCCNC(=O)NCC(N)=O)=NC(C)=C(C(=O)OC)C1c1ccccc1Cl (stereo not given)
pIC25 (Cavia porcellus): 6.4 | Selectivity index [1]: 20 | IC50 (Rattus norvegicus): 20 nM

Structure (SMILES): CCO/C(O)=C1\C(COCCNC(=O)c2cnccn2)=NC(C)=C(C(=O)OC)C1c1ccccc1Cl (stereo not given)
pIC25 (Cavia porcellus): 7.5 | Selectivity index [1]: 0.8 | IC50 (Rattus norvegicus): 39.8 nM

The remaining compounds from weak to strong by IC50 (Rattus norvegicus), led by results:

IC50 (Rattus norvegicus): 10 nM
Structure (SMILES): CCO/C(O)=C1\C(COCCNC(C)C(N)=O)=NC(C)=C(C(=O)OC)C1c1ccccc1Cl (stereo not given)
pIC25 (Cavia porcellus): 7.2 | Decrease (Canis familiaris [4]): 73% | Selectivity index [1]: 6 | Duration of action (Canis familiaris [5]): 150 min

IC50 (Rattus norvegicus): 10 nM
Structure (SMILES): CCOC(=O)CNC(=O)NCCOCC1=C(C(=O)OCC)C(c2ccccc2Cl)/C(=C(\O)OC)C(C)=N1 (stereo not given)
pIC25 (Cavia porcellus): 7 | Decrease (Canis familiaris [4]): 61% | Selectivity index [1]: 10 | Duration of action (Canis familiaris [5]): 15 min

IC50 (Rattus norvegicus): 7.94 nM
Structure (SMILES): CCO/C(O)=C1\C(COCCNS(N)(=O)=O)=NC(C)=C(C(=O)OC)C1c1ccccc1Cl (stereo not given)
pIC25 (Cavia porcellus): 7.1 | Selectivity index [1]: 10

IC50 (Rattus norvegicus): 6.31 nM
Structure (SMILES): CCO/C(O)=C1\C(COCC/N=C(/NC)NC#N)=NC(C)=C(C(=O)OC)C1c1ccccc1Cl (stereo not given)
pIC25 (Cavia porcellus): 7.5 | Selectivity index [1]: 5

IC50 (Rattus norvegicus): 6.31 nM
Structure (SMILES): CCO/C(O)=C1\C(COCCNC(=O)c2ccc(O)nc2)=NC(C)=C(C(=O)OC)C1c1ccccc1Cl (stereo not given)
pIC25 (Cavia porcellus): 7 | Selectivity index [1]: 16

IC50 (Rattus norvegicus): 5.01 nM
Structure (SMILES): CCO/C(O)=C1\C(COCCNCC(=O)NCCOC)=NC(C)=C(C(=O)OC)C1c1ccccc1Cl (stereo not given)
pIC25 (Cavia porcellus): 7.5 | Selectivity index [1]: 6

clearance [6]: 7 mL/min/kg | Vd [7]: 3 L/kg | half-life [8]: 4.7 h | IC50 (Rattus norvegicus): 3.98 nM
Structure (SMILES): CCO/C(O)=C1\C(COCCNCC(N)=O)=NC(C)=C(C(=O)OC)C1c1ccccc1Cl (stereo not given)
pIC25 (Cavia porcellus): 7.1 | Decrease (Canis familiaris [4]): 88% | Selectivity index [1]: 20 | Duration of action (Canis familiaris [5]): >300 min

IC50 (Rattus norvegicus): 3.16 nM
Structure (SMILES): CCO/C(O)=C1\C(COCCNC(C)(C)C(N)=O)=NC(C)=C(C(=O)OC)C1c1ccccc1Cl (stereo not given)
pIC25 (Cavia porcellus): 7.6 | Decrease (Canis familiaris [4]): 85% | Selectivity index [1]: 8 | Duration of action (Canis familiaris [5]): 210 min

IC50 (Rattus norvegicus): 3.16 nM
Structure (SMILES): CCO/C(O)=C1\C(COCCNC(=O)NC)=NC(C)=C(C(=O)OC)C1c1ccccc1Cl (stereo not given)
pIC25 (Cavia porcellus): 7.6 | Selectivity index [1]: 13

Reference: ChEMBL document CHEMBL1125131, “Long-acting dihydropyridine calcium antagonists. 4. Synthesis and structure-activity relationships for a series of basic and nonbasic derivatives of 2-[(2-aminoethoxy)methyl]-1,4-dihydropyridine calcium antagonists” (J Med Chem, 1990)
